TPT1 inh – C. albicans TPT1 enzyme inhibition; recombinant caTPT1, FP RNA substrate dephosphorylation; inhibition, % at 5 µM; hit rate 0.81% among 300,000; AID 1962;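 active = inhibition above the mean of all tested compounds plus 3 SD, set per screening campaign, cut at about 24% in these data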
HNF4A DNA FP – change in binding of human HNF4 alpha to DNA. activity change, % at 10 µM. HNF4a-FITC DNA binding, fluorescence polarization, 1 h. hit rate 0.3% among 360,000. AID 1224865. P41235; in the data active = activity change above about 30%, passing the limit was not always enough
PP1 counter – PP1-alpha (human) inhibition in PP5 counter-screen. hit rate 0.9% among 320,000. P62136. inhibition, % at 6.7 µM. purified PP1alpha, OMFP fluorescence;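 active = inhibition above the mean inhibition of all tested compounds plus 3 SD, computed separately for each screening campaign, cut at about 15% in these data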
Target sequence (P62136 whole entry, looked up): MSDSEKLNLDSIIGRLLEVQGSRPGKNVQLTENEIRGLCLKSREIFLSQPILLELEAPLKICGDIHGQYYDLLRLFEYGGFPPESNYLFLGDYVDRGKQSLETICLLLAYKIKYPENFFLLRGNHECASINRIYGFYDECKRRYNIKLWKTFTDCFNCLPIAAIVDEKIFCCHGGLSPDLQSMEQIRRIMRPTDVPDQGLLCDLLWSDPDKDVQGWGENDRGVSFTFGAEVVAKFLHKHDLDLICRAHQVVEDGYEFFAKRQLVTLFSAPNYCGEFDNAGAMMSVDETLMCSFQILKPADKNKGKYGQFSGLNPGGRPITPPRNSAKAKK
NadD block – NadD (S. aureus) enzyme inhibition | purified NadD enzyme, colorimetric absorbance read-out | inhibition, % at 20 µM | AID 602399 | hit rate 0.78% among 360,000; in the data active = inhibition above about 26%
Rpn11 inh – inhibitors of human proteasome Rpn11 | hit rate 0.59% among 360,000 | inhibition, % at 20 µM | AID 588493 | human 26S proteasome, Ub4-pepOG fluorescence polarization; 20S core pre-blocked with epoxomicin;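 active = inhibition at 20 µM, scaled to each plate's controls, above about 33%, limit read from the data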
CSN inh – blocks human CSN-mediated cullin deneddylation; hit rate 0.38% among 360,000; inhibition, % at 12.5 µM; Q92905; Purified CSN, SCF-Nedd8-OG deneddylation, fluorescence polarization;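 active = pattern-corrected inhibition above about 35%, with an unprinted fluorescence ratio check between 0.5 and 1.5, limit read from the data, passing the limit was not always enough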
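Assay system: purified human Csn5 enzyme expressed in HEK293T cells; Input: 0.24 nM Csn5 enzyme, final concentration; Reagent: 10 nM SCFSkp2-Nedd8OG; Compound dosing: 12.5 µM single point; Times: reaction 90 min, room temperature; Technique: fluorescence polarization readout.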
HNF4a DNA conf – change in binding of human HNF4 alpha to DNA, retest; AID 1224897; shares compounds with HNF4A DNA FP; hit rate 99% among 210; HNF4A-FITC DNA binding, fluorescence polarization, 1 h; activity change, % at 12.5 µM; call rule not given here
A number is an active result; 0 = inactive; - = no result given. Sampled rows, rich in hits. Any-hit rate of the full collection: about 2.7%.

SMILES	TPT1 inh	HNF4A DNA FP	PP1 counter	NadD block	Rpn11 inh	CSN inh	HNF4a DNA conf
Cc1ccc(S(=O)(=O)NCCC(=O)NNC(=O)c2ccccc2O)cc1C	0	0	0	0	0	0	-
CCOc1ccc(CNC(=O)C2CCN(c3nnc(C)c4c(C)n(-c5ccc(C)cc5)nc34)CC2)cc1	0	45.2	0	0	-	0	49.8
COC(=O)[C@]1(C)N[C@H](CN(C)C(=O)Nc2ccccc2)[C@@H]2C(=O)N(C)C(=O)[C@@H]21	-	0	-	0	0	0	-
CC/C(=C\c1oc2cc3ccccc3cc2[n+]1CC)Nc1ccccc1	0	50.7	0	0	0	0	88.3
O=C(N/N=C/c1ccc(-c2ccc([N+](=O)[O-])cc2)o1)[C@H]1C[C@@H]1c1ccccc1	0	64.9	0	0	-	0	73.8
CC(C)=CCCC(C)c1cc(C(=O)NCCc2ccc(O)cc2)c(N)s1 (centres undefined)	-	51.9	-	-	-	0	39.3
CN(/C=C/C(=C\C=[N+](C)c1ccccc1)OCCCS(=O)(=O)[O-])c1ccccc1	0	87.3	0	0	-	0	106.5
CCOC(=O)CC(=O)CSc1nc2sc(C)cc2c(=O)n1Cc1ccco1	0	0	0	0	0	0	-
Cc1nc(CSc2nsc(/C=C/N(C)C)c2C#N)cs1	-	70.2	-	0	-	44.9	62.0
O=C(COC(=O)C1CCN(S(=O)(=O)c2ccc(Cl)c(C(F)(F)F)c2)CC1)NCC1CCCO1 (centres undefined)	-	0	-	0	0	0	-
O=C1CC(=O)N(C2CCCCC2)C(=O)N1c1ccccc1S(=O)(=O)Oc1ccccc1	-	64.9	-	0	-	0	40.7
CCN(CC)Cc1c(O)ccc2c1O/C(=C\C=C\c1ccccc1)C2=O	0	0	0	0	-	0	-
COc1cc(C#N)c(NS(=O)(=O)c2ccc3[nH]c(=O)sc3c2)cc1OC	0	0	0	0	0	0	-
Cc1ccc(O)c(C(=O)c2cnc3c(c2)c(=O)n(C)c(=O)n3C)c1	0	0	0	0	0	0	-
COc1cccc(NC(=O)Nc2cccnc2)c1	0	0	0	0	0	0	-
Cc1ccccc1-n1ncc2c1CC(C)(C)CC2NC(=O)CCCN1CCCC1=O (centres undefined)	0	0	0	0	0	0	-
O=C(N/N=C/c1cccnc1)c1cccc(NC(=O)c2ccc(Cl)cc2)c1	0	89.6	0	0	52.0	109.6	172.7
Cc1cc(C(=O)O)ccc1N=Cc1c(O)ccc2ccccc12	0	46.4	0	0	0	0	69.8
